# Assay results published in ChEMBL document CHEMBL1157023, “Synthesis and antimicrobial activities of some new thiazole and pyrazole derivatives based on 4,5,6,7-tetrahydrobenzothiophene moiety” (2010).
# Assays:
# Type in all cases: functional
# Klebsiella pneumoniae = assay: Antimicrobial activity against Klebsiella pneumoniae at 2 mg/ml after 24 hrs by agar diffusion assay; details: read-out: DIZ
# In short: (§1)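 Bacterial strain grown on nutrient agar with test compound in DMSO, DMSO-only control plate for each organism, ampicillin 2 mg/ml as reference. Plates incubated 24 h in three replicate plates per compound. Activity read as inhibition zone diameter.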
# Botrytis fabae = assay: Antifungal activity against Botrytis fabae at 2 mg/ml after 7 days by agar diffusion assay; details: 168 h, read-out: DIZ
# In short: (§2)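 Fungus grown on potato dextrose agar with test compound in DMSO, DMSO-only control plate for each organism. Plates incubated seven days in three replicate plates per compound. Activity read as inhibition zone diameter.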
# Bacillus thuringiensis = assay: Antibacterial activity against Bacillus thuringiensis at 2 mg/ml after 24 hrs by agar diffusion assay; details: read-out: DIZ; in short: as §1
# Fusarium oxysporum = assay: Antifungal activity against Fusarium oxysporum at 2 mg/ml after 7 days by agar diffusion assay; details: 168 h, read-out: DIZ; in short: as §2
Structure (SMILES),zone of inhibition at 2000 µg/mL (Klebsiella pneumoniae) [mm],zone of inhibition at 2000 µg/mL (Botrytis fabae) [mm],zone of inhibition at 2000 µg/mL (Bacillus thuringiensis) [mm],zone of inhibition at 2000 µg/mL (Fusarium oxysporum) [mm]
CC(=O)c1nnc2c(C(=O)Nc3sc4c(c3C(N)=O)CCCC4)c(Nc3ccccc3)nn2c1C,12,18,–,–
Cc1cc(C)n2nc(Nc3ccccc3)c(C(=O)Nc3sc4c(c3C(N)=O)CCCC4)c2n1,17,15,15,13
NC(=O)c1c(NC(=O)c2c(Nc3ccccc3)nn3c4c(cnc23)CCc2ccccc2-4)sc2c1CCCC2,17,–,15,17
Cc1ccc(N/N=C2/C(=O)S/C(=C(\C#N)C(=O)Nc3sc4c(c3C(N)=O)CCCC4)N2c2ccccc2)cc1,19,18,22,16
Cc1nn(-c2ccccc2)c2c1cnc1c(C(=O)Nc3sc4c(c3C(N)=O)CCCC4)c(Nc3ccccc3)nn12,18,16,16,14
NC(=O)c1c(NC(=O)c2cn[nH]c2N)sc2c1CCCC2,20,16,17,12
Cc1ccc(C)n1-c1[nH]nc(Nc2ccccc2)c1C(=O)Nc1sc2c(c1C(N)=O)CCCC2,22,18,18,14
NC(=O)c1c(NC(=O)c2c(Nc3ccccc3)nn3c(-c4ccccc4)ccnc23)sc2c1CCCC2,19,15,15,19
COc1ccc(/C=c2\c(=O)s/c(=C(\C#N)C(=O)Nc3sc4c(c3C(N)=O)CCCC4)n2-c2ccccc2)cc1,23,13,20,15
Cc1cc(C)c2c(n1)nn1c(N)c(C(=O)Nc3sc4c(c3C(N)=O)CCCC4)nnc21,18,13,16,13
NC(=O)c1c(NC(=O)c2c(Nc3ccccc3)n[nH]c2N)sc2c1CCCC2,22,–,24,14
N#Cc1nnc2c(C(=O)Nc3sc4c(c3C(N)=O)CCCC4)c(Nc3ccccc3)nn2c1N,18,16,16,–
N#C/C(C(=O)Nc1sc2c(c1C(N)=O)CCCC2)=C1\SC(=O)CN1c1ccccc1,19,12,21,16
CC1(C)S[C@@H]2[C@H](NC(=O)[C@H](N)c3ccccc3)C(=O)N2[C@H]1C(=O)O [AMPICILLIN],20,15,17,17
